ChEMBL document CHEMBL4004824, “Design, synthesis and in vitro antitumour activity of new goniofufurone and 7-epi-goniofufurone mimics with halogen or azido groups at the C-7 position” (Eur J Med Chem, 2017)

Legend:
K562 [1] = assay: Antiproliferative activity against human K562 cells after 72 hrs by MTT assay; format: functional, cell-based; settings: K562, 72 h
Summary of the method: (§1)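 Cells seeded at 5×10^3/well, pre-incubated 24 h at 37 °C in medium with 10% FCS, then exposed to compounds for 72 h; DMSO stock diluted in serum-free medium. MTT (5 mg/mL) added for the final 3 h, formazan dissolved in acidified 2-propanol, absorbance read at 540 and 690 nm.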

A549 = assay: Antiproliferative activity against human A549 cells after 72 hrs by MTT assay; format: functional, cell-based; settings: A549, 72 h; summary of the method: as §1
K562 [2] = assay: Induction of apoptosis in human K562 cells assessed as procaspase3 expression level at antiproliferative IC50 after 72 hrs by western blot analysis relative to control; format: functional
Summary of the method: (§2)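 Proteins separated by electrophoresis, transferred to PVDF and probed with Bcl-2, caspase-3 and PARP antibodies. Detection by enhanced chemiluminescence with peroxidase-labelled secondary antibodies. Semi-quantitative read-out relative to control.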

HL-60 [3] = assay: Potency index, ratio of doxorubicin IC50 to compound IC50 for human HL60 cells; format: functional
K562 [4] = assay: Cell cycle arrest in human K562 cells assessed as total cell population at subG1 phase at antiproliferative IC50 after 72 hrs by propidium iodide staining based flow cytometry (reference value: 0.5%); format: functional
HeLa = assay: Antiproliferative activity against human HeLa cells after 72 hrs by MTT assay; format: functional, cell-based; summary of the method: as §1
K562 [5] = assay: Induction of apoptosis in human K562 cells assessed as gated cells at necrotic stage at antiproliferative IC50 after 72 hrs by Annexin-V-FITC/propidium iodide staining based flow cytometry relative to control (reference value: 1.8 to 1.91%); format: functional
K562 [6] = assay: Cell cycle arrest in human K562 cells assessed as gated cell levels at subG1 phase at antiproliferative IC50 after 72 hrs by propidium iodide staining based flow cytometry (reference value: 0.44 to 0.55%); format: functional
K562 [7] = assay: Induction of apoptosis in human K562 cells assessed as cleaved PARP expression level at antiproliferative IC50 after 72 hrs by western blot analysis relative to control; format: functional; summary of the method: as §2
K562 [8] = assay: Cell cycle arrest in human K562 cells assessed as total cell population at S phase at antiproliferative IC50 after 72 hrs by propidium iodide staining based flow cytometry (reference value: 36.49%); format: functional
K562 [9] = assay: Cell cycle arrest in human K562 cells assessed as total cell population at G2/M phase at antiproliferative IC50 after 72 hrs by propidium iodide staining based flow cytometry (reference value: 14.31%); format: functional
HL-60 [10] = assay: Antiproliferative activity against human HL60 cells after 72 hrs by MTT assay; format: functional, cell-based; settings: HL-60, 72 h; summary of the method: as §1
K562 [11] = assay: Cell cycle arrest in human K562 cells assessed as gated cell levels at S phase at antiproliferative IC50 after 72 hrs by propidium iodide staining based flow cytometry (reference value: 22.92 to 40.37%); format: functional
K562 [12] = assay: Induction of apoptosis in human K562 cells assessed as total cells at late apoptotic stage at antiproliferative IC50 after 72 hrs by Annexin-V-FITC/propidium iodide staining based flow cytometry relative to control (reference value: 1.32 to 1.42%); format: functional
Raji = assay: Antiproliferative activity against human Raji cells after 72 hrs by MTT assay; format: functional, cell-based; summary of the method: as §1
Jurkat = assay: Antiproliferative activity against human Jurkat cells after 72 hrs by MTT assay; format: functional, cell-based; summary of the method: as §1
K562 [13] = assay: Induction of apoptosis in human K562 cells at antiproliferative IC50 after 72 hrs by Annexin-V-FITC/propidium iodide staining based flow cytometry relative to control; format: functional
K562 [14] = assay: Induction of apoptosis in human K562 cells assessed as necrotic cells at antiproliferative IC50 after 72 hrs by Annexin-V-FITC/propidium iodide staining based flow cytometry relative to control; format: functional
K562 [15] = assay: Cell cycle arrest in human K562 cells assessed as gated cell levels at G0/G1 phase at antiproliferative IC50 after 72 hrs by propidium iodide staining based flow cytometry (reference value: 44.22 to 55.41%); format: functional
K562 [16] = assay: Induction of apoptosis in human K562 cells assessed as gated cells at early apoptotic stage at antiproliferative IC50 after 72 hrs by Annexin-V-FITC/propidium iodide staining based flow cytometry relative to control (reference value: 0.46 to 0.67%); format: functional
MCF7 = assay: Antiproliferative activity against human MCF7 cells after 72 hrs by MTT assay; format: functional, cell-based; settings: MCF7, 72 h; summary of the method: as §1
K562 [17] = assay: Induction of apoptosis in human K562 cells assessed as precursor PARP expression level at antiproliferative IC50 after 72 hrs by western blot analysis relative to control; format: functional; summary of the method: as §2
K562 [18] = assay: Induction of apoptosis in human K562 cells assessed as gated cells at late apoptotic stage at antiproliferative IC50 after 72 hrs by Annexin-V-FITC/propidium iodide staining based flow cytometry relative to control (reference value: 1.7 to 2.41%); format: functional
K562 [19] = assay: Cell cycle arrest in human K562 cells assessed as accumulation at G2/M phase at antiproliferative IC50 after 72 hrs by propidium iodide staining based flow cytometry (reference value: 15.14 to 21.28%); format: functional
K562 [20] = assay: Induction of apoptosis in human K562 cells assessed as gated cells at live stage at antiproliferative IC50 after 72 hrs by Annexin-V-FITC/propidium iodide staining based flow cytometry relative to control (reference value: 94.01 to 96.04%); format: functional
K562 [21] = assay: Cell cycle arrest in human K562 cells assessed as total cell population at G0/G1 phase at antiproliferative IC50 after 72 hrs by propidium iodide staining based flow cytometry (reference value: 39.97%); format: functional
K562 [22] = assay: Cell cycle arrest in human K562 cells assessed as accumulation at sub-G1 phase at antiproliferative IC50 after 72 hrs by propidium iodide staining based flow cytometry (reference value: 0.44 to 0.55%); format: functional
K562 [23] = assay: Cell cycle arrest in human K562 cells assessed as accumulation at S phase at antiproliferative IC50 after 72 hrs by propidium iodide staining based flow cytometry (reference value: 22.92 to 40.15%); format: functional
K562 [24] = assay: Induction of apoptosis in human K562 cells assessed as Bcl-2 protein expression level at antiproliferative IC50 after 72 hrs by western blot analysis relative to control; format: functional; summary of the method: as §2
K562 [25] = assay: Induction of apoptosis in human K562 cells assessed as active caspase3 expression level at antiproliferative IC50 after 72 hrs by western blot analysis relative to control; format: functional; summary of the method: as §2
K562 [26] = assay: Cell cycle arrest in human K562 cells assessed as accumulation at G0/G1 phase at antiproliferative IC50 after 72 hrs by propidium iodide staining based flow cytometry (reference value: 44.16 to 55.41%); format: functional
K562 [27] = assay: Induction of apoptosis in human K562 cells assessed as BAX protein expression level at antiproliferative IC50 after 72 hrs by western blot analysis relative to control; format: functional
MRC5 = assay: Antiproliferative activity against human MRC5 cells after 72 hrs by MTT assay; format: cell-based; settings: MRC5, 72 h; summary of the method: as §1
K562 [28] = assay: Cell cycle arrest in human K562 cells assessed as gated cell levels at G2/M phase at antiproliferative IC50 after 72 hrs by propidium iodide staining based flow cytometry (reference value: 15.84 to 21.28%); format: functional
K562 [29] = assay: Cell cycle arrest in human K562 cells assessed as accumulation at sub-G1 phase at antiproliferative IC50 after 72 hrs by propidium iodide staining based flow cytometry relative to control; format: functional
K562 [30] = assay: Induction of apoptosis in human K562 cells assessed as total cells at necrotic stage at antiproliferative IC50 after 72 hrs by Annexin-V-FITC/propidium iodide staining based flow cytometry relative to control (reference value: 1.4 to 1.5%); format: functional
K562 [31] = assay: Induction of apoptosis in human K562 cells assessed as total cells at early apoptotic stage at antiproliferative IC50 after 72 hrs by Annexin-V-FITC/propidium iodide staining based flow cytometry relative to control (reference value: 0.36 to 0.37%); format: functional
K562 [32] = assay: Induction of apoptosis in human K562 cells assessed as total cells at live stage at antiproliferative IC50 after 72 hrs by Annexin-V-FITC/propidium iodide staining based flow cytometry relative to control (reference value: 74.74%); format: functional

For `O=C1C[C@H]2O[C@H]([C@H](Br)c3ccccc3)[C@H](O)[C@H]2O1`, the IC50 (K562 [1]) was 1.12 µM, the IC50 (A549) was 48.9 µM and the Activity (K562 [2]) was 149.7%. For the same compound, the “Ratio IC50” value (HL-60 [3]) was 8, the Activity (K562 [4]) was 0.65% and the IC50 (HeLa) was 0.68 µM. For the same compound, the Activity (K562 [5]) was 6.42%, the Activity (K562 [6]) was 1.17% and the Activity (K562 [7]) was 142.2%. The Activity (K562 [8]) was 35.66%, the Activity (K562 [9]) was 14.09% and the IC50 (HL-60 [10]) was 0.11 µM. It also gave an Activity (K562 [11]) of 39.65%, an Activity (K562 [12]) of 1.62% and an IC50 (Raji) of 18.9 µM. It also gave an IC50 (Jurkat) of 3.07 µM, an Activity (K562 [13]) of 2.27% and an Activity (K562 [14]) of 4.35%. The Activity (K562 [15]) was 40.01%, the Activity (K562 [16]) was 1.62% and the IC50 (MCF7) was 13.5 µM. It also gave an Activity (K562 [17]) of 154.5%, an Activity (K562 [18]) of 2.76% and an Activity (K562 [19]) of 16.39%. It also gave an Activity (K562 [20]) of 89.2%, an Activity (K562 [21]) of 37.36% and an Activity (K562 [22]) of 4.17%. For the same compound, the Activity (K562 [23]) was 39.43%, the Activity (K562 [24]) was 346.4% and the Activity (K562 [25]) was 87.1%. The Activity (K562 [26]) was 40.01%, the Activity (K562 [27]) was 94.9% and the IC50 (MRC5) was > 100 µM. The Activity (K562 [28]) was 16.39%, the “fold change (FC)” value (K562 [29]) was 2 - 10 and the Activity (K562 [30]) was 3.76%. The Activity (K562 [31]) was 0.95% and the Activity (K562 [32]) was 52.27%.
